MCL1 BIM primary – inhibitors of human MCL1 binding to BIM-BH3 peptide. inhibition, % at 10.9 µM. 0.68% of 320,000 active. GST-MCL1 / FITC-Bim-BH3 fluorescence polarization. Q07820. AID 2057;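 active means inhibition above the mean inhibition of all tested compounds plus 3 SD, set per campaign, cut at about 40% in these data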;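 further: 0% = DMSO wells and 100% = unlabeled Bim-BH3 peptide control; higher means more loss of mP so more displacement of Bim peptide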
Target sequence (Q07820 whole entry, looked up): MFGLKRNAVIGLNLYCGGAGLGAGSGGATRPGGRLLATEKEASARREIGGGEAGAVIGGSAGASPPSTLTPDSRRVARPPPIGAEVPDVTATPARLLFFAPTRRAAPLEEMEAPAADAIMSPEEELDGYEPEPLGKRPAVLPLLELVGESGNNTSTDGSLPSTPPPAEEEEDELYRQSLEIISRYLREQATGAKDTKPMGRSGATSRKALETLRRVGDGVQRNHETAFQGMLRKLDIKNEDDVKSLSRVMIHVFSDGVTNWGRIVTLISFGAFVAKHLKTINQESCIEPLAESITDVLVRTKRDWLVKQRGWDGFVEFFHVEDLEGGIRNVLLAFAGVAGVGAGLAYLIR
Bim-Mcl-1 – human Bim-Mcl-1 interaction inhibition; 0.1% of 190,000 active; Q07820; Bead-based flow cytometry, Bim peptide-Mcl-1 binding; inhibition, % at 10 µM; in the data active means inhibition above about 40%;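 further: 0% = no compound tracer wells and 100% = peptide blocker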
RBBP9 inhibitor – inhibitors of human serine hydrolase RBBP9; O75884; recombinant RBBP9, FP-Rh probe fluorescence polarization; inhibition, % at 7.94 µM; 0.2% of 220,000 active; AID 1515;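 active means inhibition above the campaign mean of all tested compounds plus 3 SD, cut at about 14% in these data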;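 further: plate controls were DMSO wells with RBBP9 for no effect and wells lacking RBBP9 protein for full effect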
Target sequence (O75884 whole entry, looked up): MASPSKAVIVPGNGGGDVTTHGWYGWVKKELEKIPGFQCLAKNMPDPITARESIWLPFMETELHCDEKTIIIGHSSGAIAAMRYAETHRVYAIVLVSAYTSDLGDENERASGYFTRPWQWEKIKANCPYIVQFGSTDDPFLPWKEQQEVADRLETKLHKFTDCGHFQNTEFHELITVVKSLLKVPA
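Measured by: FP readout at 525/598 nm; material: recombinant human RBBP9; also added: Serine-hydrolase probe FP-Rh, 375 nM pre-mixing; medium: Tris buffer pH 8.0, NaCl, Pluronic; replication: one well per compound; doses: one concentration, 7.94 µM nominal, 0.794% DMSO; timing: preincubation 30 min plus labeling 45 min at 25 °C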
Mcl1 Noxa PPI – Mcl-1/Noxa interaction inhibition; TR-FRET Mcl-1/Noxa peptide binding, 2 h; Q07820; 1.5% of 220,000 active; inhibition, % at 21.7 µM;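 active means compounds that cut the protein-peptide binding signal by more than 50% relative to plate controls in a single-dose test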;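 further: His-tagged Mcl-1 with rhodamine Noxa BH3 peptide and terbium anti-His antibody; 0% = Mcl-1 plus Noxa peptide wells and 100% = peptide-only wells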
EBV gp42 inh – inhibitors of Epstein-Barr virus glycoprotein 42; Fluorescence polarization binding assay, mP read-out; inhibition, % (tested at 21.74 µM); 0.42% of 220,000 active; AID 1085; in the data active means inhibition above about 50%
Target sequence (Q1HVG2 whole entry, looked up): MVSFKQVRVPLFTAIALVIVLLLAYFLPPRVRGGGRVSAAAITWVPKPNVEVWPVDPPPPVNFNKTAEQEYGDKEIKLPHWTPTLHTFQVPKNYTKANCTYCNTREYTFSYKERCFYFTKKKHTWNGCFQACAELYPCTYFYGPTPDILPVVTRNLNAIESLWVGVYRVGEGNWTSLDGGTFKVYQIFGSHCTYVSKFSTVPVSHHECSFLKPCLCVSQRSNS
Mcl1-Bid inh – Mcl-1/Bid interaction inhibition | 0.97% of 220,000 active | Q07820 | TR-FRET Mcl-1/Bid-Dy647 peptide binding, 1536-well | inhibition, % at 21.7 µM;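 active means compounds that cut the binding signal by more than half at the single screening dose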;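 further: His-tagged Mcl-1 with europium anti-His antibody binding Bid BH3 peptide; 0% = Mcl-1 plus peptide wells and 100% = peptide-only wells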
* marks the source's active call; other numbers are inactive results; ! = a repeat was not active. Compounds with a hit are over-represented: about 2.2% of the library has one in this group of screens.

How did Cc1ccc(C(=O)C(C(=O)/C=C/c2ccccc2)=C2SCCCS2)cc1 do in these assays?
MCL1 BIM primary: 9.5; Bim-Mcl-1: 58.0*; RBBP9 inhibitor: -10.7; Mcl1 Noxa PPI: 2.1; EBV gp42 inh: -3.6; Mcl1-Bid inh: 2.6

How did Cc1cccc(NC(=S)N=Nc2c(O)n(CN3CCOCC3)c3ccccc23)c1C do in these assays?
MCL1 BIM primary: 13.7; Bim-Mcl-1: -6.0; RBBP9 inhibitor: -4.1; Mcl1 Noxa PPI: -83.0; EBV gp42 inh: -20.9; Mcl1-Bid inh: -145.5

How did Cc1cccc(NC(=S)NC(=O)c2oc3ccccc3c2C)n1 do in these assays?
MCL1 BIM primary: 9.6

How did COc1ccccc1CNCC(=O)N1CC(=O)Nc2ccccc21 do in these assays?
MCL1 BIM primary: -1.2; Bim-Mcl-1: -2.0; RBBP9 inhibitor: 0.2; Mcl1 Noxa PPI: 29.0; EBV gp42 inh: 8.2; Mcl1-Bid inh: 27.5

What do the screens show for `CCO/C(=C/c1sc2ccc(OC)cc2[n+]1CCCS(=O)(=O)[O-])CC`?
MCL1 BIM primary: 15.0; Bim-Mcl-1: -4.0; RBBP9 inhibitor: 0.4; Mcl1 Noxa PPI: 7.6; EBV gp42 inh: -5.0; Mcl1-Bid inh: -19.8

What do the screens show for `COc1ccccc1NS(=O)(=O)c1cccc(NC(=O)C2CC(=O)N(Cc3ccccc3)C2)c1` (configuration not stated)?
MCL1 BIM primary: -0.5; Bim-Mcl-1: 1.0; RBBP9 inhibitor: -15.1; Mcl1 Noxa PPI: 12.5; EBV gp42 inh: -0.7; Mcl1-Bid inh: 88.3*

What do the screens show for `O=C1CCCC2=C1C(c1ccc(O)c(O)c1)c1c(ccc3ncccc13)N2` (configuration not stated)?
MCL1 BIM primary: 52.1*; Bim-Mcl-1: 7.0; RBBP9 inhibitor: 10.4; Mcl1 Noxa PPI: 78.8*; EBV gp42 inh: 7.4; Mcl1-Bid inh: -44.2

What do the screens show for `Cn1c(=O)c2c(SCC(=O)N3CCCC3)nc(CC(C)(C)C)nc2n(C)c1=O`?
MCL1 BIM primary: 1.3

Results for CC(=O)N1CCN(S(=O)(=O)c2ccc(Cl)cc2F)CC1 ?
MCL1 BIM primary: 4.3; Bim-Mcl-1: 0.0; RBBP9 inhibitor: -4.8; Mcl1 Noxa PPI: 5.7; EBV gp42 inh: 3.1; Mcl1-Bid inh: -22.7

What do the screens show for `O=C(COc1ccc(S(=O)(=O)N2CCOCC2)cc1)NC1CCCCC1`?
MCL1 BIM primary: -2.8

Results for Cc1ccc(S(=O)(=O)/N=C(\CCl)N2CCOCC2)cc1 ?
MCL1 BIM primary: 3.0; Bim-Mcl-1: -4.0; RBBP9 inhibitor: -0.8; Mcl1 Noxa PPI: 8.9; EBV gp42 inh: -13.6; Mcl1-Bid inh: 67.1*

Results for CCOc1c(O)ccc(/C=C2\SC(=S)NC2=O)c1[N+](=O)[O-] ?
MCL1 BIM primary: 12.4; Bim-Mcl-1: 0.0; RBBP9 inhibitor: 13.2; Mcl1 Noxa PPI: 71.7*; EBV gp42 inh: -30.9; Mcl1-Bid inh: -46.9

Results for COc1ccc(/C=C/C(=O)OCC(=O)Nc2ccc(N3CCOCC3)cc2)cc1 ?
MCL1 BIM primary: 0.7; Bim-Mcl-1: 0.0; RBBP9 inhibitor: -6.9; Mcl1 Noxa PPI: -2.5; EBV gp42 inh: 0.2; Mcl1-Bid inh: -1.1

How did CCOc1ccc(C(=O)Nc2ccc(N3CCCC3)cc2)cc1 do in these assays?
MCL1 BIM primary: 0.2; Bim-Mcl-1: 1.0; RBBP9 inhibitor: -6.6; Mcl1 Noxa PPI: 62.9*; EBV gp42 inh: -35.8; Mcl1-Bid inh: 9.3

How did Cc1ccc(-c2nn(-c3ccccc3)cc2CO)o1 do in these assays?
MCL1 BIM primary: 10.8; Bim-Mcl-1: -2.0; RBBP9 inhibitor: -8.8; Mcl1 Noxa PPI: 16.5; EBV gp42 inh: -16.3; Mcl1-Bid inh: -28.2

Results for O=C(c1ccccc1)N1CCN(C2CCCCCC2)CC1 ?
MCL1 BIM primary: 4.3; Bim-Mcl-1: -1.0; RBBP9 inhibitor: -4.7; Mcl1 Noxa PPI: 27.0; EBV gp42 inh: -9.8; Mcl1-Bid inh: 66.4*

What do the screens show for `Cc1ccc(CSc2nnc(SCC(=O)N/N=C/c3c[nH]c4ccccc34)s2)cc1`?
Bim-Mcl-1: 2.0; RBBP9 inhibitor: -6.6; Mcl1 Noxa PPI: 75.7*; EBV gp42 inh: 18.6; Mcl1-Bid inh: 89.7*

How did COc1ccc(CN2CCN(S(=O)(=O)c3ccc(F)cc3)CC2)cc1OC do in these assays?
MCL1 BIM primary: 5.0; Bim-Mcl-1: -1.0; RBBP9 inhibitor: 2.6; Mcl1 Noxa PPI: 12.8; EBV gp42 inh: -3.1; Mcl1-Bid inh: 35.0

What do the screens show for `COc1cccc(C(C2C(=O)CC(C)(C)CC2=O)C2C(=O)CC(C)(C)CC2=O)c1`?
MCL1 BIM primary: 4.5

What do the screens show for `O=C(CN1C(=O)NC2(CCCCC2)C1=O)Nc1ccc(F)cc1`?
MCL1 BIM primary: -1.1; Bim-Mcl-1: 2.0; RBBP9 inhibitor: -1.0; Mcl1 Noxa PPI: 12.7; EBV gp42 inh: -7.6; Mcl1-Bid inh: -7.1

How did CC(=O)c1ccc(OCC(O)CN2CCN(Cc3ccc4c(c3)OCO4)CC2)cc1 (configuration not stated) do in these assays?
MCL1 BIM primary: 5.1; Bim-Mcl-1: 0.0; RBBP9 inhibitor: -3.1; Mcl1 Noxa PPI: 27.8; EBV gp42 inh: 2.2; Mcl1-Bid inh: 52.1*!

What do the screens show for `CN(C)C(=O)CS(=O)(=O)c1ccc(Cl)cc1`?
MCL1 BIM primary: -4.3; RBBP9 inhibitor: -2.9; Mcl1 Noxa PPI: 43.7; EBV gp42 inh: -9.2; Mcl1-Bid inh: 65.6*

Results for CCOc1ccc(NC(=O)c2cc3c(C)nc4ccccc4c3o2)cc1 ?
MCL1 BIM primary: 5.3; Bim-Mcl-1: 1.0; RBBP9 inhibitor: -2.5; Mcl1 Noxa PPI: 42.5; EBV gp42 inh: 55.0*; Mcl1-Bid inh: 52.5*

What do the screens show for `Cc1nnc(SCC(=O)N2CC(=O)Nc3ccccc32)n1-c1ccccc1`?
MCL1 BIM primary: -7.0; Bim-Mcl-1: -5.0; RBBP9 inhibitor: -10.8; Mcl1 Noxa PPI: -7.4; EBV gp42 inh: -11.7; Mcl1-Bid inh: -9.3

What do the screens show for `CCCCOC(=O)Nc1ccc(N(C)C)cc1`?
MCL1 BIM primary: 7.5; Bim-Mcl-1: 1.0; RBBP9 inhibitor: -3.3; Mcl1 Noxa PPI: 74.7*; EBV gp42 inh: -18.3; Mcl1-Bid inh: -48.3

Results for NC(=O)c1ccc(NC(=O)COC(=O)CNC(=O)c2sc3ccccc3c2Cl)cc1 ?
MCL1 BIM primary: -7.5

What do the screens show for `CCOC(=O)c1c(C)c(C(=O)NCCOC)c(C)n1CC`?
MCL1 BIM primary: 4.4; Bim-Mcl-1: -3.0; RBBP9 inhibitor: -3.9; Mcl1 Noxa PPI: 11.6; EBV gp42 inh: 9.9; Mcl1-Bid inh: -25.2

Results for CN1C(=O)/C(=C/c2coc3ccc(O)cc3c2=O)SC1=S ?
MCL1 BIM primary: -12.2; RBBP9 inhibitor: 3.0; Mcl1 Noxa PPI: 53.8*; EBV gp42 inh: -7.9; Mcl1-Bid inh: -5.3

What do the screens show for `CC(C)C(C(=O)NC1CCCC1)N(CC1CCCO1)C(=O)CNS(=O)(=O)c1ccccc1` (configuration not stated)?
MCL1 BIM primary: 1.0

How did CCc1ccc(NC(=O)NCC2CCN(c3ccc(OC)cc3)C2)cc1 (configuration not stated) do in these assays?
MCL1 BIM primary: 5.1; RBBP9 inhibitor: -0.3; Mcl1 Noxa PPI: 73.3*; EBV gp42 inh: -7.5; Mcl1-Bid inh: -129.4

How did Cc1ccc(S(=O)(=O)Nc2ccc(Br)cc2C(NCC(=O)O)c2ccccc2)cc1 (configuration not stated) do in these assays?
MCL1 BIM primary: -0.6; Bim-Mcl-1: -4.0; RBBP9 inhibitor: -5.5; Mcl1 Noxa PPI: -22.2; EBV gp42 inh: 3.3; Mcl1-Bid inh: 0.7

How did Cc1cc(/C=C2\C(=N)N3N=C(c4ccco4)SC3=NC2=O)c(C)n1Cc1ccccc1 do in these assays?
MCL1 BIM primary: 2.1; RBBP9 inhibitor: -0.2; Mcl1 Noxa PPI: 63.0*; EBV gp42 inh: -40.4; Mcl1-Bid inh: -54.3

What do the screens show for `CCOC(=O)c1nncc(-c2ccccc2)n1`?
MCL1 BIM primary: -0.9

Screening data deposited in PubChem BioAssay by several laboratories.
